ChEMBL document CHEMBL1145479, “Tigecycline Efflux as a Mechanism for Nonsusceptibility in Acinetobacter baumannii” (2007)
Values after ≈ are worked out from the molar mass of the structure shown.

Assays:
[1] = test system: Acinetobacter baumannii; assay: Antimicrobial activity against Acinetobacter baumannii C75 in presence of efflux pump inhibitor phenyl-arginine-beta-naphthylamide by broth microdilution method; type: functional
[2] = test system: Acinetobacter baumannii; assay: Antimicrobial activity against Acinetobacter baumannii C75 by broth microdilution method; type: functional
[3] = test system: Acinetobacter baumannii; assay: Antimicrobial activity against Acinetobacter baumannii D54 by broth microdilution method; type: functional
[4] = test system: Acinetobacter baumannii; assay: Antimicrobial activity against Acinetobacter baumannii A24D after 4 days in presence of efflux pump inhibitor phenyl-arginine-beta-naphthylamide by broth microdilution method; type: functional; settings: 96 h
[5] = test system: Acinetobacter baumannii; assay: Antimicrobial activity against Acinetobacter baumannii B46 by broth microdilution method; type: functional
[6] = test system: Acinetobacter baumannii; assay: Antimicrobial activity against Acinetobacter baumannii A24C after 4 days by broth microdilution method; type: functional; settings: 96 h
[7] = test system: Acinetobacter baumannii; assay: Antimicrobial activity against Acinetobacter baumannii A24D after 4 days by broth microdilution method; type: functional; settings: 96 h
[8] = test system: Acinetobacter baumannii; assay: Antimicrobial activity against Acinetobacter baumannii A24A after 4 days by broth microdilution method; type: functional; settings: 96 h
[9] = test system: Acinetobacter baumannii; assay: Antimicrobial activity against Acinetobacter baumannii A24B after 4 days by broth microdilution method; type: functional; settings: 96 h
[10] = test system: Acinetobacter baumannii; assay: Antimicrobial activity against Acinetobacter baumannii A24 in presence of efflux pump inhibitor phenyl-arginine-beta-naphthylamide by broth microdilution method; type: functional
[11] = test system: Acinetobacter baumannii; assay: Antimicrobial activity against Acinetobacter baumannii B46 in presence of efflux pump inhibitor phenyl-arginine-beta-naphthylamide by broth microdilution method; type: functional
[12] = test system: Acinetobacter baumannii; assay: Antimicrobial activity against Acinetobacter baumannii A24 by broth microdilution method; type: functional
[13] = test system: Acinetobacter baumannii; assay: Inhibition of AdeABC efflux pump protein in Acinetobacter baumannii A24D assessed as ethidium bromide accumulation at 100 uM; design: scale not given: the % may be the effect or the level left
Outline: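 Overnight cells were pelleted and resuspended to A600 0.2 in sodium phosphate buffer, pH 7.0. Ethidium bromide was added at 2 μg/ml final and incubated 420 s. CCCP was then added at 100 μM final for a further 180 s. Fluorescence was read at ex 530 / em 600 nm, with cell-only background subtracted. The value is the percent increase in accumulation after CCCP.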

[14] = test system: Acinetobacter baumannii; assay: Antimicrobial activity against Acinetobacter baumannii B46 by agar dilution method; type: functional
Outline: (§1)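 Tigecycline MIC first estimated by Etest, then confirmed by agar dilution on Mueller-Hinton II agar. Strains were grown in LB broth.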

[15] = test system: Acinetobacter baumannii; assay: Antimicrobial activity against Acinetobacter baumannii A24B after 4 days by agar dilution method; type: functional; settings: 96 h
Outline: (§2)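 Fresh cultures were passaged overnight on tigecycline-containing Mueller-Hinton II agar, boiled before inoculation to prevent tigecycline oxidative degradation. […] Inoculum was 0.5 McFarland. Tigecycline MICs were recorded daily by agar dilution.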

[16] = test system: Acinetobacter baumannii; assay: Inhibition of AdeABC efflux pump protein in Acinetobacter baumannii B46 assessed as ethidium bromide accumulation at 100 uM; design: scale not given: the % may be the effect or the level left
Outline: (§3)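 Overnight cells pelleted and resuspended to A600 0.2 in sodium phosphate buffer pH 7.0, with ethidium bromide at 2 μg/ml final. Incubated 420 s, then CCCP (protonophore) added at 100 μM final for a further 180 s. Fluorescence read at ex 530/em 600 nm, cell-only background subtracted, and expressed as percent increase in accumulation after CCCP.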

[17] = test system: Acinetobacter baumannii; assay: Antimicrobial activity against Acinetobacter baumannii A24 in presence of efflux pump inhibitor phenyl-arginine-beta-naphthylamide by agar dilution method; type: functional
[18] = test system: Acinetobacter baumannii; assay: Antimicrobial activity against Acinetobacter baumannii C75 in presence of efflux pump inhibitor phenyl-arginine-beta-naphthylamide by agar dilution method; type: functional
[19] = test system: Acinetobacter baumannii; assay: Inhibition of AdeABC efflux pump protein in Acinetobacter baumannii A24 assessed as ethidium bromide accumulation at 100 uM; design: scale not given: the % may be the effect or the level left; outline: as §3
[20] = test system: Acinetobacter baumannii; assay: Antimicrobial activity against Acinetobacter baumannii A24C after 4 days by agar dilution method; type: functional; settings: 96 h; outline: as §2
[21] = test system: Acinetobacter baumannii; assay: Antimicrobial activity against Acinetobacter baumannii D54 by agar dilution method; type: functional
Outline: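 Tigecycline MIC screened by Etest and confirmed by agar dilution on Mueller-Hinton II agar; strains cultivated in LB broth.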

[22] = test system: Acinetobacter baumannii; assay: Inhibition of AdeABC multidrug efflux pump in Acinetobacter baumannii C75 assessed as ethidium bromide accumulation at 100 uM; design: scale not given: the % may be the effect or the level left; outline: as §3
[23] = test system: Acinetobacter baumannii; assay: Inhibition of AdeABC efflux pump protein in Acinetobacter baumannii D54 assessed as ethidium bromide accumulation at 100 uM; design: scale not given: the % may be the effect or the level left; outline: as §3
[24] = test system: Acinetobacter baumannii; assay: Antimicrobial activity against Acinetobacter baumannii A24 by agar dilution method; type: functional; outline: as §1
[25] = test system: Acinetobacter baumannii; assay: Antimicrobial activity against Acinetobacter baumannii B46 in presence of efflux pump inhibitor phenyl-arginine-beta-naphthylamide by agar dilution method; type: functional
[26] = test system: Acinetobacter baumannii; assay: Antimicrobial activity against Acinetobacter baumannii A24D after 4 days in presence of efflux pump inhibitor phenyl-arginine-beta-naphthylamide by agar dilution method; type: functional; settings: 96 h
Outline: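 Tigecycline MIC determined by agar dilution on Mueller-Hinton agar containing PABN, for bacteria from the final day of growth. PABN was dissolved in water as a 25 mg/ml stock and added to agar cooled to 50°C.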

[27] = test system: Acinetobacter baumannii; assay: Antimicrobial activity against Acinetobacter baumannii A24D after 4 days by agar dilution method; type: functional; settings: 96 h; outline: as §2
[28] = test system: Acinetobacter baumannii; assay: Antimicrobial activity against Acinetobacter baumannii A24A after 4 days by agar dilution method; type: functional; settings: 96 h; outline: as §2
[29] = test system: Acinetobacter baumannii; assay: Antimicrobial activity against Acinetobacter baumannii C75 by agar dilution method; type: functional; outline: as §1

SMILES	MIC [1]	MIC [2]	MIC [3]	MIC [4]	MIC [5]	MIC [6]	MIC [7]	MIC [8]	MIC [9]	MIC [10]	MIC [11]	MIC [12]	other results
CO/N=C(\C(=O)N[C@@H]1C(=O)N2C(C(=O)[O-])=C(C[N+]3(C)CCCC3)CS[C@H]12)c1csc(N)n1 [CEFEPIME]	16 µg/mL	> 256 µg/mL	1.5 µg/mL (≈ 3.12 µM)	1 µg/mL	> 256 µg/mL	16 µg/mL (≈ 33.3 µM)	16 µg/mL (≈ 33.3 µM)	12 µg/mL (≈ 25 µM)	12 µg/mL (≈ 25 µM)	3 µg/mL	128 µg/mL	–	–
CC(C)(O/N=C(\C(=O)N[C@@H]1C(=O)N2C(C(=O)[O-])=C(C[n+]3ccccc3)CS[C@H]12)c1csc(N)n1)C(=O)O [CEFTAZIDIME]	8 µg/mL	192 µg/mL (≈ 351 µM)	4 µg/mL (≈ 7.32 µM)	32 µg/mL	96 µg/mL (≈ 176 µM)	> 256 µg/mL	> 256 µg/mL	> 256 µg/mL	> 256 µg/mL	96 µg/mL	8 µg/mL	> 256 µg/mL	–
O=C(N[C@H](CO)[C@H](O)c1ccc([N+](=O)[O-])cc1)C(Cl)Cl [CHLORAMPHENICOL]	8 µg/mL	32 µg/mL (≈ 99 µM)	0.25 µg/mL (≈ 0.774 µM)	4 µg/mL	32 µg/mL (≈ 99 µM)	96 µg/mL (≈ 297 µM)	16 µg/mL (≈ 49.5 µM)	96 µg/mL (≈ 297 µM)	96 µg/mL (≈ 297 µM)	12 µg/mL	8 µg/mL	16 µg/mL (≈ 49.5 µM)	–
O=C(O)c1cn(C2CC2)c2cc(N3CCNCC3)c(F)cc2c1=O [CIPROFLOXACIN]	256 µg/mL	512 µg/mL (≈ 1550 µM)	0.25 µg/mL (≈ 0.754 µM)	128 µg/mL	128 µg/mL (≈ 386 µM)	256 µg/mL (≈ 773 µM)	512 µg/mL (≈ 1550 µM)	256 µg/mL (≈ 773 µM)	256 µg/mL (≈ 773 µM)	128 µg/mL	128 µg/mL	256 µg/mL (≈ 773 µM)	–
C[C@@H](O)[C@H]1C(=O)N2C(C(=O)O)=C(SCCNC=N)C[C@H]12 [IMIPENEM ANHYDROUS]	0.125 µg/mL	1.5 µg/mL (≈ 5.01 µM)	0.125 µg/mL (≈ 0.418 µM)	0.064 µg/mL	1.5 µg/mL (≈ 5.01 µM)	0.19 µg/mL (≈ 0.635 µM)	0.5 µg/mL (≈ 1.67 µM)	0.125 µg/mL (≈ 0.418 µM)	0.125 µg/mL (≈ 0.418 µM)	0.032 µg/mL	0.25 µg/mL	0.38 µg/mL (≈ 1.27 µM)	–
C[C@@H](O)[C@H]1C(=O)N2C(C(=O)O)=C(S[C@@H]3CN[C@H](C(=O)N(C)C)C3)[C@H](C)[C@H]12 [MEROPENEM]	0.125 µg/mL	4 µg/mL (≈ 10.4 µM)	0.25 µg/mL (≈ 0.652 µM)	0.094 µg/mL	4 µg/mL (≈ 10.4 µM)	0.75 µg/mL (≈ 1.96 µM)	2 µg/mL (≈ 5.22 µM)	0.75 µg/mL (≈ 1.96 µM)	0.75 µg/mL (≈ 1.96 µM)	0.094 µg/mL	0.25 µg/mL	1 µg/mL (≈ 2.61 µM)	–
CN(C)c1ccc(O)c2c1C[C@H]1C[C@H]3[C@H](N(C)C)C(O)=C(C(N)=O)C(=O)[C@@]3(O)C(O)=C1C2=O [MINOCYCLINE]	1 µg/mL	2 µg/mL (≈ 4.37 µM)	0.125 µg/mL (≈ 0.273 µM)	8 µg/mL	0.25 µg/mL (≈ 0.546 µM)	16 µg/mL (≈ 35 µM)	32 µg/mL (≈ 69.9 µM)	12 µg/mL (≈ 26.2 µM)	16 µg/mL (≈ 35 µM)	2 µg/mL	0.25 µg/mL	32 µg/mL (≈ 69.9 µM)	–
CCN1CCN(C(=O)N[C@@H](C(=O)N[C@@H]2C(=O)N3[C@@H]2SC(C)(C)[C@@H]3C(=O)O)c2ccccc2)C(=O)C1=O [PIPERACILLIN]	8 µg/mL	48 µg/mL (≈ 92.7 µM)	16 µg/mL (≈ 30.9 µM)	1 µg/mL	256 µg/mL (≈ 495 µM)	16 µg/mL (≈ 30.9 µM)	24 µg/mL (≈ 46.4 µM)	12 µg/mL (≈ 23.2 µM)	12 µg/mL (≈ 23.2 µM)	3 µg/mL	–	16 µg/mL (≈ 30.9 µM)	–
CN(C)c1cc(NC(=O)CNC(C)(C)C)c(O)c2c1C[C@H]1C[C@H]3[C@H](N(C)C)C(O)=C(C(N)=O)C(=O)[C@@]3(O)C(O)=C1C2=O [TIGECYCLINE]	–	–	–	–	–	–	–	–	–	–	–	–	Activity [13]: 114%; MIC [14]: 4 µg/mL (≈ 6.83 µM); MIC [15]: 2 µg/mL (≈ 3.41 µM); Activity [16]: 115%; MIC [17]: 2 µg/mL; MIC [18]: 4 µg/mL; Activity [19]: 52%; MIC [20]: 6 µg/mL (≈ 10.2 µM); MIC [21]: 0.125 µg/mL (≈ 0.213 µM); Activity [22]: 206%; Activity [23]: 31%; MIC [24]: 2 µg/mL (≈ 3.41 µM); MIC [25]: 1 µg/mL; MIC [26]: 2 µg/mL; MIC [27]: 24 µg/mL (≈ 41 µM); MIC [28]: 2 µg/mL (≈ 3.41 µM); MIC [29]: 16 µg/mL (≈ 27.3 µM)
NC[C@H]1O[C@H](O[C@H]2[C@H](O)[C@@H](O[C@H]3O[C@H](CO)[C@@H](O)[C@H](N)[C@H]3O)[C@H](N)C[C@@H]2N)[C@H](N)C[C@@H]1O [TOBRAMYCIN]	6 µg/mL	16 µg/mL (≈ 34.2 µM)	0.75 µg/mL (≈ 1.6 µM)	8 µg/mL	24 µg/mL (≈ 51.3 µM)	6 µg/mL (≈ 12.8 µM)	16 µg/mL (≈ 34.2 µM)	3 µg/mL (≈ 6.42 µM)	4 µg/mL (≈ 8.56 µM)	3 µg/mL	16 µg/mL	4 µg/mL (≈ 8.56 µM)	–
